Rows were chosen to be rich in hits. Some 3.3% of all compounds tested hit in one or more screens of this group.
NRP1-CendR mod: alters CendR peptide binding to human NRP-1. O14786. FAM-RPARPAR peptide binding to NRP-1, fluorescence polarization. inhibition, % at 25 µM. 360,000 compounds, 0.85% hits. AID 602438;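 active = inhibition or corrected inhibition above about 18%, plus a signal ratio from 0.5 to 1.5, limit read from the data, passing the limit was not always enough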
SENP8 block-1: inhibitors of human SENP8 protease; Q96LD8; recombinant SENP8, Nedd8 substrate fluorescence; inhibition, % at 20 µM; 360,000 compounds, 0.64% hits; AID 602440; in the data active = inhibition mostly above about 40%, no sharp cut-off; inactive = mostly below about 27%
Target sequence (Q96LD8 whole entry, looked up): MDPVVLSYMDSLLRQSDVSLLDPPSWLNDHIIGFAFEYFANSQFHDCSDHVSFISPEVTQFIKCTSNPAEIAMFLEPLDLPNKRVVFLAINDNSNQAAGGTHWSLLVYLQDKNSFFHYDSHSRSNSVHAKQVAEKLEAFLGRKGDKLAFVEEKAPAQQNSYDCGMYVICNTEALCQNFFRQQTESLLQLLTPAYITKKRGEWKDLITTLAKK
SENP1 inh: blocks the human SENP1 SUMO protease catalytic domain. Q9P0U3. recombinant SENP1 catalytic domain, CyPet-SUMO1-YPet FRET cleavage. inhibition, % at 10 µM. 360,000 compounds, 0.21% hits. AID 624204;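 active = inhibition at least 30% at 10 µM, raw YFP signal under a set limit, fluorescence ratio 0.5 to 1.5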;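 note: 0% = enzyme with DMSO and 100% = no enzyme wells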
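Material – human SENP1 catalytic domain · Input – SENP1 enzyme, 20 pM final · Compound dosing – single concentration of 10 µM compound, 0.5% DMSO final · Timing – enzyme reaction for 50 min at room temperature, dark · Measured by – FRET fluorescence in CFP and YFP emission channels · Control set – no-enzyme wells low, DMSO-plus-enzyme wells high control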
SENP8 block-2: SENP8 protease inhibition | Q96LD8 | purified SENP8, Z-RLRGG-aminoluciferin cleavage, luminescence | inhibition, % at 10 µM | 330,000 compounds, 1.2% hits; in the data active = inhibition above about 50%
SENP7 block: SENP7 protease inhibition. Q9BQF6. AID 434973. 330,000 compounds, 1.5% hits. recombinant SENP7, Z-RLRGG-aminoluciferin luminescence, 40 min. inhibition, % at 5 µM;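 active = inhibition above about 50% at the single test dose, limit read from the data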;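 note: plate controls were DMSO with enzyme for no effect and no enzyme buffer wells for full effect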
SENP6 inh: inhibitors of human SENP6 protease; Q9GZR1; Recombinant SENP6 catalytic domain, aminoluciferin luminescence; inhibition, % at 10 µM; 330,000 compounds, 1.8% hits; AID 2599;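 active = inhibition above about 50% at the single tested dose, limit read from the data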;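 note: plate controls were DMSO wells with enzyme for no effect and DMSO wells lacking enzyme for full effect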
SENP8 confirm: confirmation of human SENP8 protease inhibitors; shares compounds with SENP7 block; inhibition, % at 12.5 µM; Recombinant SENP8, Z-RLRGG-aminoluciferin luminescence, 60 min; 6,200 compounds, 40% hits;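 active = mean inhibition across replicates above about 50%, limit read from the data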
SENP6 confirm: human SENP6 inhibition, confirmed. shares compounds with SENP7 block. recombinant SENP6, Z-RLRGG-aminoluciferin luminescence. inhibition, % at 12.5 µM. 6,200 compounds, 58% hits
SENP7 conf: human SENP7 inhibition, confirmed. inhibition, % at 12.5 µM. shares compounds with SENP7 block. recombinant SENP7, Z-RLRGG-aminoluciferin luminescence, 40 min. 6,200 compounds, 69% hits
Casp3 select: caspase-3 inhibition (SENP selectivity assay); shares compounds with SENP7 block; purified caspase-3, Z-DEVD-aminoluciferin luminescence, 60 min; inhibition, % at 12.5 µM; 6,200 compounds, 60% hits; AID 488918;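 active = mean inhibition above about 50%, limit read from the data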;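 note: plate controls were enzyme with DMSO for no effect and wells without caspase-3 for full effect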
Target sequence (P42574 28-227 limits assumed): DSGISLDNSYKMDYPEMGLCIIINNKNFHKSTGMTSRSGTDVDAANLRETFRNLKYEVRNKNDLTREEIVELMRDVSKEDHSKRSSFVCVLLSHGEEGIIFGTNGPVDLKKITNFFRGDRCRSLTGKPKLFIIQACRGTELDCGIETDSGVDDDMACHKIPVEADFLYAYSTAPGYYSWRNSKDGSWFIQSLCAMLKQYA
Luc interf: interferes with luciferase luminescence in SENP counter-screen; shares compounds with SENP7 block; Pre-incubated SENP8/Z-RLRGG-aminoluciferin, luciferase luminescence interference; inhibition, % at 12.5 µM; 6,200 compounds, 39% hits; AID 488919;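 active = mean inhibition above about 50% when retested at one dose, limit read from the data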;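 note: plate controls were DMSO wells with completed reaction for no effect and substrate without enzyme for full effect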
Active calls of the source: *; x = no result given.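 Rule for the calls, unless noted: active = mean inhibition above about 50% in the one-dose retest (limit read from the data); inactive = the rest.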

SMILES	NRP1-CendR mod	SENP8 block-1	SENP1 inh	SENP8 block-2	SENP7 block	SENP6 inh	SENP8 confirm	SENP6 confirm	SENP7 conf	Casp3 select	Luc interf
Cc1cccc(C#Cc2ccccc2)n1	-12.9	5.2	-0.2	84.3*	90.1*	91.2*	-8.0	73.2*	96.3*	82.5*	8.5
COc1ccc2[nH]c3c(=O)n(CCCCC(=O)NCCN4CCCC4)c(=S)[nH]c3c2c1	-2.0	-219.2	-0.1	4.7	3.5	5.9	x	x	x	x	x
O=C(Nc1ccc(SC(F)(F)F)cc1)c1ccccn1	10.0	6.0	3.4	89.3*	92.9*	92.8*	85.6*	93.5*	86.7*	60.8*	38.2
O=C(Nc1ccccc1Cl)c1cc2ccccc2o/c1=N\O	5.1	13.5	-0.3	14.5	81.1*	55.7*	1.0	6.5	81.3*	55.8*	32.4
COC(=O)c1sccc1S(=O)(=O)Nc1ccc(C(O)(C(F)(F)F)C(F)(F)F)cc1	-7.8	1.4	0.6	x	x	x	x	x	x	x	x
c1ccc(-c2ccc(-c3nc(-c4ccccn4)no3)cc2)cc1	-5.8	-31.5	2.0	96.8*	98.1*	98.2*	-24.0	73.7*	80.7*	97.1*	17.1
CC(C)(C)NC(=O)C1c2ccccc2OCC(=O)N1Cc1ccccn1 (configuration not stated)	-1.0	4.4	-0.1	x	x	x	x	x	x	x	x
O=C(NCc1ccccc1)c1cc(C2CCCCN2C(=O)c2ccccc2)on1 (configuration not stated)	18.4	6.0	2.7	x	x	x	x	x	x	x	x
CCN(c1ccc(F)cc1)S(=O)(=O)c1cccc2nsnc12	5.8	22.1	1.2	3.2	-4.3	-8.4	x	x	x	x	x
CCOc1ccc(CCN2C(=O)C(=O)N([C@@H](Cc3ccccc3)CN3CCC[C@H]3CN3C(=O)C(=O)NC[C@@H]3CC(C)C)C[C@@H]2Cc2ccc(O)cc2)cc1	-2.1	11.2	2.4	x	x	x	x	x	x	x	x
O=C(/C=C/c1cccs1)c1ccc(N2CCOCC2)cc1	-1.8	-1.2	14.1	72.0*	87.4*	84.2*	38.4	81.7*	93.2*	37.8	23.9
c1ccc(-c2nc(-c3ccccn3)no2)cc1	6.9	14.8	1.2	94.7*	100.6*	96.2*	97.9*	99.1*	102.7*	98.9*	96.6*
CC(=O)Nc1ccc2oc(-c3cc(F)c(F)cc3Cl)nc2c1	3.1	-290.9	-0.8	40.0	67.2*	-4.8	20.6	20.6	9.5	39.1	25.1
COc1ccc(CN(C)C(=O)c2cccc(S(=O)(=O)N3CCCc4ccccc43)c2)c(OC)c1OC	0.5	0.7	0.3	x	x	x	x	x	x	x	x
COc1ccc(-c2noc(Cc3cccs3)n2)cc1	-13.6	18.9	-0.4	29.6	12.7	50.2*	38.0	38.7	69.3*	27.8	28.3
O=C(Nc1ccc2c(c1)OCO2)c1ccc(Cl)s1	8.7	11.7	2.3	61.7*	73.5*	76.5*	-1.1	62.9*	88.1*	66.3*	63.6*
COC(=O)c1nn(-c2ccc(-c3ccccc3)cc2)cc1O	-103.4	-492.3	-8.3	93.4*	96.5*	97.0*	92.4*	97.9*	102.3*	95.2*	87.6*
O=C(CSc1ccc(Cl)cc1)NNC(=O)c1ccncc1	0.4	0.5	2.1	14.2	-10.7	-3.7	x	x	x	x	x
CC(C)(C)c1ccc(/C=N/Nc2ccc(C(=O)O)cc2)cc1	-3.5	-100.5	-0.1	96.4*	99.1*	99.6*	100.0*	101.0*	103.7*	93.8*	99.2*
COC/C=C/C1=CC2=CC(=O)C(C)(OC(=O)c3cnc4ccccc4n3)C(=O)C2=CN1CCc1ccccn1 (configuration not stated)	x	x	x	-3.1	-0.6	11.7	x	x	x	x	x
